pEC50: −log10 of the molar value.
Columns and labels:
[1] = system: AncOR5_75_mut8x; format: cell-based; conditions: read-out: EC50, AncOR5_75_mut8x; Xenopus oocytes, concentrations 10^–8 to 10^–4 M
[2] = system: SlituOR5; test: Two-electrode voltage-clamp on Xenopus oocytes expressing SlituOR5; format: cell-based, S. litura; conditions: 10^–4 M; panel of 13 pheromone compounds; confirms the Drosophila OSN profile
[3] = system: S. exigua males; conditions: cited from earlier work
[4] = system: AncOR5; test: Two-electrode voltage-clamp on Xenopus oocytes coexpressing AncOR5 and SlitOrco; format: cell-based, ancestor of S. littoralis and S. litura
[5] = system: SfruOR5; test: Two-electrode voltage-clamp on Xenopus oocytes expressing SfruOR5; format: cell-based, S. frugiperda; conditions: 10^–4 M; panel of 13 pheromone compounds; confirms the Drosophila OSN profile
[6] = system: AncOR5; test: Single-sensillum recordings on Drosophila at1 OSNs expressing resurrected AncOR5; format: cell-based, ancestor of S. littoralis and S. litura; conditions: 10 μg loaded in the stimulus cartridge; panel of 26 pheromone compounds
[7] = system: AncOR5_75; format: cell-based, ancestor of S. littoralis and S. litura; conditions: doses 10 ng to 100 µg in the stimulus cartridge
Method in brief: (§1)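 Dose–response by single-sensillum extracellular recording from at1 OSNs of flies expressing the receptor transgene instead of Or67d (UAS-Or crossed to Or67d-GAL4). Flies reared at 25 °C, 12 h:12 h light:dark. Stimuli lasted 500 ms, delivered from filter-paper cartridges loaded with 10 ng to 100 µg pheromone diluted in hexane.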

[8] = system: SlituOR75; test: Single-sensillum recordings on Drosophila at1 OSNs expressing SlituOR75; format: cell-based, S. litura; conditions: 10 μg loaded in the stimulus cartridge; panel of 26 pheromone compounds
Method in brief: (§2)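 Receptor expressed in Drosophila at1 OSNs in place of Or67d (UAS-Or × Or67d-GAL4, double homozygous). Flies kept on cornmeal–yeast–agar at 25 °C, 12 h:12 h light:dark. Single-sensillum extracellular recording with 500 ms stimulation from Pasteur-pipette cartridges holding 10 µg compound (hexane dilution) on filter paper. Panel of 26 pheromone compounds. Active if different from solvent alone (one-way ANOVA, Dunnett's post hoc).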

[9] = system: SexiOR5; test: Two-electrode voltage-clamp on Xenopus oocytes expressing SexiOR5; format: cell-based, S. exigua; conditions: 10^–4 M; panel of 13 pheromone compounds; confirms the Drosophila OSN profile
[10] = system: SlitOR5; test: Single-sensillum recordings on Drosophila at1 OSNs expressing SlitOR5; format: cell-based, S. littoralis; conditions: 10 μg loaded in the stimulus cartridge; panel of 26 pheromone compounds
Method in brief: as §2

[11] = system: SlitOR75; test: Single-sensillum recordings on Drosophila at1 OSNs expressing SlitOR75; format: cell-based, S. littoralis; conditions: 10 μg loaded in the stimulus cartridge; panel of 26 pheromone compounds
Method in brief: as §2

[12] = system: S. littoralis and S. litura males; conditions: detection of the compound; cited from earlier work
[13] = system: SlituOR5; test: Single-sensillum recordings on Drosophila at1 OSNs expressing SlituOR5; format: cell-based, S. litura; conditions: 10 μg loaded in the stimulus cartridge; panel of 26 pheromone compounds
[14] = system: AncOR75; format: cell-based, ancestor of S. littoralis and S. litura; conditions: doses 10 ng to 100 µg in the stimulus cartridge
Method in brief: as §1

[15] = system: S. littoralis males; conditions: traps baited with their own sex pheromones; cited from earlier work
[16] = system: S. litura males; conditions: traps baited with their own sex pheromones; cited from earlier work
[17] = system: S. frugiperda males; conditions: presence at 1% in synthetic pheromone blends; cited from earlier work
[18] = system: AncOR5_75 V79L_A143T_A204V; format: cell-based; conditions: 10^−5 M solution; panel of six S. littoralis pheromone compounds
Method in brief: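 Mutation introduced into the pCS2+ ancestral-receptor plasmid and confirmed by Sanger sequencing. Capped cRNA made with SP6 from NotI-linearized template, coexpressed with SlitOrco in Xenopus oocytes. Two-electrode voltage-clamp inward currents to six compounds at 10^-5 M, diluted from 0.1 M DMSO stocks into Ringer's (HEPES, pH 7.6). Ringer's with 0.01% DMSO as negative control. Tuning compared by principal component analysis.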

For `CC/C=C/C=C\CCCCCCCCOC(C)=O` [(Z,E)-9,11-14:OAc, (Z,E)-9,11-tetradecadienyl acetate], the pEC50 [1] is listed as 6.40, the “Response spectrum (inward current), SlituOR5” value [2] is listed as “narrowly tuned” and the “Effect on trap catches of S. exigua males” value [3] is listed as “decreases trap catches”. For the same compound, the “Inward current, AncOR5” value ([4]; 10^−5 M solution, panel of six S. littoralis pheromone compounds) was “specifically responded”, the pEC50 ([4]; read-out: EC50, AncOR5, Xenopus oocytes, concentrations 10^–8 to 10^–4 M) was 5.96 and the “Response spectrum (inward current), SfruOR5” value [5] was “can bind”. For the same compound, the “Action potential frequency of at1 OSNs expressing AncOR5” value [6] was “responded specifically”, the “Activation threshold / sensitivity, dose–response of AncOR5_75” value [7] was “same activation threshold as AncOR5” and the “Action potential frequency of at1 OSNs expressing SlituOR75” value [8] was “low responses”. For the same compound, the “Response spectrum (inward current), SexiOR5” value [9] was “can bind”, the “Action potential frequency of at1 OSNs expressing SlitOR5” value [10] was “strong responses” and the “Action potential frequency of at1 OSNs expressing SlitOR75” value [11] was “low responses”. The Male attraction [12] was “necessary and sufficient to trigger male attraction”, the “Action potential frequency of at1 OSNs expressing SlituOR5” value [13] was “strong responses” and the “Activation threshold / sensitivity, dose–response of AncOR75” value [14] was “same activation threshold as AncOR5”.

In the case of `CCCC/C=C\CCCCCCCCO` [(Z)-9-14:OH, (Z)-9-tetradecen-1-ol], the “Effect on trap catches of S. littoralis males” value [15] is listed as “reduces catches in traps” and the “Effect on trap catches of S. litura males” value [16] is listed as “reduces catches in traps”.

In the case of `CC/C=C\C=C/CCCCCCCCOC(C)=O` [(Z,Z)-9,11-14:OAc, (Z,Z)-9,11-tetradecadienyl acetate], the “Activation threshold / sensitivity, dose–response of AncOR5_75” value [7] was “best ligand”, the “Action potential frequency of at1 OSNs expressing SlituOR5” value [13] was “significant yet minor response” and the “Activation threshold / sensitivity, dose–response of AncOR75” value [14] was “best ligand”.

For `CC/C=C/CCCCCCCCCCOC(C)=O` [(E)-11-14:OAc, (E)-11-tetradecenyl acetate], the “Proportion of males approaching the source in wind tunnel” value [17] is listed as “strongly increased the proportion of males approaching the source”.

In the case of `C/C=C/C/C=C\CCCCCCCCOC(C)=O` [(Z,E)-9,12-14:OAc, (Z,E)-9,12-tetradecadienyl acetate], the “Inward current, triple-mutant V79L_A143T_A204V” value [18] was “narrow tuning”.

For `CC/C=C\CCCCCCCCCCOC(C)=O` [(Z)-11-14:OAc, (Z)-11-tetradecenyl acetate], the “Response spectrum (inward current), SfruOR5” value [5] is given as “best SfruOR5 ligands” and the “Proportion of males approaching the source in wind tunnel” value [17] is given as “strongly increased the proportion of males approaching the source”.
